STAT3 activator = activators of IL-6 induced STAT3 signaling. U3A cells, IL-6 STAT3-luciferase reporter, luminescence; 100% = signal with IL-6 EC80 alone. 0.91% of 190,000 active. activation (% of control), % at 5.6 µM. AID 871;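 active = activation above the screen-wide mean of compound activation plus 3 SD, cut at about 130% in these data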;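 also: 0% = background luminescence of wells with medium and substrate only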
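system = STAT3-luciferase reporter U3A cells | reagent = IL-6 stimulus at 33 ng/mL final | timing = 1 h compound pre-exposure, 6 h IL-6 stimulation, 37 °C | measured by = luminescence | evaluation = % activation versus median of IL-6-stimulated wells | control set = IL-6-only wells as 100% reference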
NF-kB expr up = raises NF-kB expression in human neuronal cells | NF-kB reporter expression; active compounds read high | fold change at 12.5 µM | 1.6% of 190,000 active | AID 1239; in the data active = fold change above about 3.3
STAT3 inh-1 = inhibitors of IL-6 induced STAT3 signaling | AID 862 | inhibition, % at 5.5 µM | 0.89% of 190,000 active | U3A cells, IL-6 STAT3-luciferase reporter, luminescence; host cell line lacks STAT1;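 active = inhibition above the mean inhibition across all screened compounds plus 3 SD, cut at about 44% in these data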;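 also: 0% = DMSO only wells and 100% = 100 µM nifuroxazide control wells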
STAT1 act = activators of IFN-gamma induced STAT1 signaling; NIH 3T3 STAT1-luciferase reporter, luminescence; 100% = IFN-gamma alone, no compound; activation (% of control), % at 5.5 µM; 2.6% of 200,000 active; AID 932;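 active = activation above the screen-wide mean activation plus 3 SD, cut at about 130% in these data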;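 also: raw ratio to IFN-gamma control signal so 100% means no change and 0% no light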
APP 5'UTR act = APP 5'UTR luciferase reporter activation. activation, % at 2 µM. 1% of 190,000 active. SH-SY5Y APP 5'UTR luciferase reporter, luminescence; zero percent = DMSO vehicle wells;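 active = activation above a set limit, based on mean plus 3 SD of controls, cut at about 140% in these data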
STAT1 inh = reduces IFN-gamma driven STAT1 reporter signal; NIH 3T3 STAT1-luciferase reporter, luminescence; inhibition, % at 5.5 µM; 0.35% of 200,000 active; AID 920;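 active = inhibition above a set limit, the mean inhibition across all tested compounds plus 3 SD, cut at about 34% in these data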;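 also: 0% = IFN-gamma with DMSO and 100% = IFN-gamma with 300 µM nifuroxazide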
STAT3 inh-2 = STAT3 inhibition, confirmation assay; AID 1265; U3A cells, IL-6 STAT3 luciferase reporter, luminescence; cell line lacks STAT1; inhibition, % at 5.7 µM; 45% of 1,200 active; shares compounds with STAT3 inh-1;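 active = inhibition above the hit cutoff computed for the primary STAT3 screen, cut at about 44% in these data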;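 also: 0% = IL-6 plus DMSO and 100% = IL-6 plus nifuroxazide control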
NFkB inh STAT3ct = counter-screen for STAT3 inhibitors: NF-kappaB inhibition; AID 1308; HEK293T NF-kB luciferase reporter, TNF-alpha induced; 36% of 1,200 active; inhibition, % at 5.7 µM; shares compounds with STAT3 inh-1;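 active = inhibition above the mean of solvent-only control wells plus 3 SD, cutoff set per campaign, cut at about 13% in these data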;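 also: 0% = TNF-alpha with DMSO and 100% = TNF-alpha with MG high control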
STAT1 inh STAT3c = counter-screen for STAT3 inhibitors: STAT1 inhibition; AID 1317; 27% of 1,200 active; shares compounds with STAT3 inh-1; inhibition, % at 5.7 µM; NIH 3T3 STAT1-luciferase reporter, IFN-gamma induced, luminescence;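 active = inhibition above the mean plus 3 SD of solvent-only control wells, limit set per screening run, cut at about 16% in these data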;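 also: 0% = DMSO with IFN-gamma and 100% = nifuroxazide control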
Numbers without * were called inactive; . = not tested or not shown. This is a sample that favours compounds with a hit; in the whole collection about 4.9% have one here.

SMILES | STAT3 activator | NF-kB expr up | STAT3 inh-1 | STAT1 act | APP 5'UTR act | STAT1 inh | STAT3 inh-2 | NFkB inh STAT3ct | STAT1 inh STAT3c
CC(C)Oc1ccc(/C=N/NC(=O)C(CSCc2ccccc2)NC(=O)c2ccc([N+](=O)[O-])cc2)cc1 (centres undefined) | 94.8 | 0.87 | 9.3 | 89.1 | 11.1 | 11.8 | . | . | .
O=C(Oc1ccc(-c2cnc3ccccc3n2)cc1)c1cccc([N+](=O)[O-])c1 | 112.3 | 1.93 | -9.1 | 118.2 | 116.1 | -20.3 | . | . | .
Cc1sc2ncnc(NCC3COc4ccccc4O3)c2c1C (centres undefined) | 36.2 | 0.48 | 74.1* | 75.7 | -7.6 | 26.8 | 83.4* | 32.0* | 23.1*
C/C(CC(=O)Nc1cccc(Cl)c1Cl)=N\NC(=O)c1ccccc1N | 96.1 | 0.97 | 7.9 | 126.8 | 53.7 | -31.4 | . | . | .
COc1ccc(CCN2CC(C(=O)NC3CCCCC3)CC2=O)cc1OC (centres undefined) | 105.0 | 1.11 | 6.6 | 106.9 | -5.7 | -8.4 | . | . | .
CC(=O)N(CN1C(=O)c2ccccc2C1=O)c1cccc(C)c1 | 99.3 | 0.86 | 3.4 | 90.4 | 4.5 | 10.5 | . | . | .
Cc1cc(SCC(=O)Nc2cccc(S(N)(=O)=O)c2)c(C)cc1Br | 96.2 | 1.12 | 10.3 | 89.5 | -1.8 | 11.8 | . | . | .
COc1ccc(C(=O)Oc2ccc(F)cc2C(=O)/C=C/c2ccc(OC)c(OC)c2)cc1 | 98.7 | 0.91 | 0.1 | 101.3 | -10.6 | -1.4 | . | . | .
Cc1cc(Cl)c(S(=O)(=O)N2CCSCC2)cc1OCC(=O)NC1CCCCC1 | 45.7 | 0.72 | 67.0* | 97.1 | -20.3 | 3.2 | 67.1* | 15.3* | 9.9
Cc1ccc2nc(-c3ccc(NC(=O)COC(=O)c4ccco4)cc3)sc2c1 | 56.2 | 4.29* | 50.5* | 140.8* | 148.1* | -44.8 | 28.3 | -20.3 | -64.0
N/C(=N\OC(=O)/C=C/c1ccccc1)c1ccncc1 | 97.2 | 1.48 | 9.4 | 123.7 | 72.5 | -28.4 | . | . | .
COc1cccc(-n2c(SCC(=O)N3CCCCC3)nc3c([nH]c4ccccc43)c2=O)c1 | . | 1.04 | . | 90.6 | 2.7 | 9.0 | . | . | .
O=C1C2C3c4ccccc4C(c4ccccc43)C2c2nc3ccccc3n21 (centres undefined) | 48.2 | 1.05 | 64.2* | 93.4 | -26.4 | 3.2 | 58.7* | 12.4 | -2.2
O=C(Nc1nc2c(F)cc(F)cc2s1)c1ccccn1 | 47.5 | 4.18* | 66.0* | 81.8 | 17.9 | 19.2 | 33.9 | -19.9 | -130.9
O=C(/C=C/Nc1ccc(F)cc1Br)c1ccccc1 | 27.3 | 1.61 | 86.3* | 84.0 | 148.8* | 18.0 | 76.1* | 62.4* | 33.0*
COC(=O)c1ccc(NS(=O)(=O)c2ccccc2)o1 | 97.7 | 1.11 | 4.9 | 100.3 | -11.6 | -0.5 | . | . | .
C/C(=N\NC(=O)c1ccccc1O)c1cccs1 | 50.8 | 3.59* | 60.7* | 114.1 | 107.3 | -14.3 | 29.5 | -1.7 | -8.1
CCS(=O)(=O)c1ccc(N=Nc2ccc(O)c3ncccc23)c(OC)c1 | 55.9 | 0.8 | 55.4* | 103.7 | -62.8 | -2.2 | 16.5 | -4.6 | -18.1
Clc1cccc(N2CCN(Cc3nnc(-c4ccccc4)o3)CC2)c1 | 96.7 | 1.09 | 6.4 | 96.2 | 6.9 | 3.4 | . | . | .
CN(c1ccc(OCC(=O)N2CCN(c3ccc(F)cc3)CC2)cc1)S(=O)(=O)c1cccs1 | 100.7 | 0.83 | 7.8 | 90.8 | 9.4 | 8.0 | . | . | .
S=C(Nc1ccccc1)Nc1nc2ccccc2n1CCOc1ccc(Br)cc1 | 100.4 | 1.05 | -1.0 | 92.6 | 10.5 | 8.1 | . | . | .
Cc1nc(SCC(=O)Nc2c(C)nn(C)c2C)c2cnn(-c3ccccc3)c2n1 | 64.7 | 0.83 | 43.9* | 85.3 | 0.6 | 16.1 | 41.3 | 11.9 | 9.8
O=C1c2ccccc2S(=O)(=O)c2cc(C(=O)N(c3ccccn3)c3ccccn3)ccc21 | 98.3 | 0.93 | 1.4 | 103.3 | 6.4 | -3.6 | . | . | .
CCOC(=O)C(C)Sc1nc2c([nH]c3ccccc32)c(=O)n1C (centres undefined) | 120.1 | 1.2 | -20.6 | 93.3 | 0.5 | 7.3 | . | . | .
Cc1ccc(-c2cc(C(F)F)n3ncc(C(=O)N4CCN(c5cccc(C)c5C)CC4)c3n2)cc1 | 98.8 | 0.67 | -0.1 | 104.6 | 25.4 | -5.0 | . | . | .
SMILES | STAT3 activator | NF-kB expr up | STAT3 inh-1 | STAT1 act | APP 5'UTR act | STAT1 inh | STAT3 inh-2 | NFkB inh STAT3ct | STAT1 inh STAT3c
C[C@@H]1CN(Cc2nc(-c3cccs3)no2)C[C@H](C)O1 | 101.6 | 1.6 | 1.6 | 105.0 | -6.3 | -7.5 | . | . | .
CC(=O)Nc1ccc(Nc2nc(C)nc3c2oc2ccccc23)cc1 | 92.3 | 0.54 | 14.9 | 98.7 | 3.9 | 1.4 | . | . | .
O=C(c1cc(-c2ccc3c(c2)OCO3)on1)N1CCOCC1 | 58.6 | 3.12 | 51.5* | 112.4 | 112.0 | -13.5 | 4.6 | -10.5 | -48.0
NC(=O)c1cccc(C(N)=O)n1 | 101.1 | 1.47 | -1.7 | 99.2 | 17.7 | 0.9 | . | . | .
O=C(/C=C/c1ccc(Cl)cc1Cl)Nc1cccc(S(=O)(=O)NC2=NCCC2)c1 | 57.2 | 7.23* | 52.4* | 78.5 | 79.4 | 21.8 | 33.0 | 5.8 | -4.8
CC(C)(C)C(=O)Nc1cccc(C(=O)Nc2cc(C(=O)O)cc(C(=O)O)c2)c1 | 108.2 | 1.1 | -6.9 | 91.0 | 4.7 | 10.3 | . | . | .
O=C(CSc1ncccc1-c1nc2ccccc2[nH]1)NCc1ccco1 | 82.8 | 0.85 | 22.0 | 99.6 | 15.8 | 0.4 | . | . | .
COc1ccccc1C(=O)NCc1ccc(-c2nc3ccccc3s2)cc1 | 56.5 | 0.6 | 50.8* | 91.4 | 33.8 | 9.4 | -17.4 | 9.1 | -81.2
COc1ccc(/C=N/Nc2nncc3ccccc23)cc1 | 45.3 | 3.07 | 64.2* | 120.5 | 188.4* | -22.4 | 70.6* | 51.1* | 33.0*
CSc1nc(O)c(C2OC(=O)c3ccccc32)c(=O)[nH]1 (centres undefined) | 95.5 | 1.3 | 8.9 | 96.3 | -2.4 | 4.0 | . | . | .
COc1cccc(-c2cc(C(=O)Nc3cccc(O)c3)no2)c1 | 29.5 | 6.68* | 88.9* | 100.4 | 106.0 | -0.5 | 49.6* | 8.7 | -52.6
Cc1nn2cc(-c3ncc(C(F)(F)F)cc3Cl)cnc2c1Br | 62.9 | 0.92 | 47.1* | 128.8* | 504.7* | -31.7 | 46.9* | 10.3 | -43.1
Cn1cccc1/C=C(/C#N)C(N)=S | 99.2 | 1.06 | 4.5 | 99.7 | 16.4 | 0.3 | . | . | .
O=C(NCc1cccc(Cl)c1)c1cc(COc2ccc3ncccc3c2)on1 | 64.0 | 0.9 | 44.9* | 73.3 | -3.0 | 28.1 | 61.9* | 15.0* | 21.2*
CCc1ccc(NC(=O)c2cnn3ccccc23)cc1 | 22.4 | 3.96* | 97.6* | 29.9 | 134.8 | 77.6* | . | . | .
COC(C(=O)Nc1cccc([N+](=O)[O-])c1)c1ccccc1 (centres undefined) | 100.5 | 1.24 | 6.5 | 92.5 | 9.9 | 7.3 | . | . | .

Compound activity as filed in PubChem BioAssay.
